Source: ChEMBL document CHEMBL1125034, “Design and synthesis of 4H-3,1-benzoxazin-4-ones as potent alternate substrate inhibitors of human leukocyte elastase” (J Med Chem, 1990)

Key:
[1] = Alkaline hydrolysis rate of the compound; format: ADME
Method in brief: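 Alkaline hydrolysis rate constants measured at several pH values at 25 °C. Loss of the long-wavelength UV chromophore (λmax typically 300-345 nm) was followed by spectrophotometer.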

Neutrophil elastase = target: T1, Neutrophil elastase (Homo sapiens, UniProt P08246); experiment: Inhibition of human leukocyte elastase
T1 sequence (P08246 whole entry): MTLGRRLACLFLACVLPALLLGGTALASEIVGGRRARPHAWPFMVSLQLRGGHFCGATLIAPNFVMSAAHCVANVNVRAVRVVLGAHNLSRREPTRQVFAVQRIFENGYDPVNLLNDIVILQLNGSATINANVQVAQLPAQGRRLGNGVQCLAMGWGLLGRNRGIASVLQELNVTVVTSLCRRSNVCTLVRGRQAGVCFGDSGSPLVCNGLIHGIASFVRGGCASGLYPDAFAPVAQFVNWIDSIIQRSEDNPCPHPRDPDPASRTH

[2] = Partition coefficient (logD7.4); format: physicochemical; details: octanol/water, pH 7.4

Structure (SMILES)	Log kOH- [1]	Ki (Neutrophil elastase) [nM]	logD [2]
CCCCCCCCNc1nc2ccccc2c(=O)o1	0.03	31600	–
CCOC(=O)Nc1ccc2c(=O)oc(OCC)nc2c1	1.46	17.8	–
O=c1oc(OCc2ccccc2)nc2ccccc12	1.99	56.2	–
CCSc1nc2cc(CC)ccc2c(=O)o1	1.66	20.9	–
Cc1cccc2nc(NC3CCCC3)oc(=O)c12	–	200	–
COC(=O)[C@H](CC(C)C)NC(=O)[C@H](CC(C)C)Nc1nc2cc(C)cc(C)c2c(=O)o1	–	39.8	–
CCc1cc(OC)cc2nc(NC(C)C)oc(=O)c12	-0.6	11	–
O=c1oc(-c2ccco2)nc2ccccc12	1.94	1780	–
COc1cc2nc(SC/C=C/c3ccccc3)oc(=O)c2cc1OC	–	6920	–
CC(C)Nc1nc2cc(N)ccc2c(=O)o1	-0.46	776	–
CCCCCNc1nc2cccc(C)c2c(=O)o1	–	3390	–
CCOc1nc2c(C)ccc(C)c2c(=O)o1	–	0.0955	–
CCc1cccc2nc(N(C(C)C)C(C)C)oc(=O)c12	–	70.8	–
CCSc1nc2cc3ccccc3cc2c(=O)o1	2.54	72.4	–
CCCc1nc2ccccc2c(=O)o1	–	2880	–
Cc1cccc2nc(N(C(C)C)C(C)C)oc(=O)c12	–	398	–
CCNc1nc2ccccc2c(=O)o1	–	52.5	–
Cc1cccc2c(=O)oc(SCc3ccccc3)nc12	–	110	–
CCSc1nc2cccc(CC)c2c(=O)o1	1.37	–	–
CN(C)c1ccc(CNc2nc3ccccc3c(=O)o2)cc1	1.81	2000	–
CCOc1nc2cccc(C(C)C)c2c(=O)o1	0.96	0.0708	–
Cc1ccccc1CNc1nc2ccccc2c(=O)o1	1.01	2820	–
Cc1nc2cccc(C)c2c(=O)o1	0.85	1000	–

Structure (SMILES)	Log kOH- [1]	Ki (Neutrophil elastase) [nM]	logD [2]
O=c1oc(N2CCOCC2)nc2ccccc12	1.5	708	–
CCC(C)(C)Nc1nc2ccccc2c(=O)o1	–	155	–
CCCNc1nc2ccccc2c(=O)o1	–	–	2.4
CCN(CC)c1nc2c(C)ccc(C)c2c(=O)o1	–	105	–
Nc1nc2ccccc2c(=O)o1	0.53	–	–
CCC(C)Nc1nc2ccccc2c(=O)o1 (stereo not drawn)	0.92	43.7	–
CCOc1nc2ccccc2c(=O)o1	1.91	6.46	–
COC(=O)[C@@H](CC(C)C)NC(=O)[C@@H](CC(C)C)Nc1nc2cc(C)cc(C)c2c(=O)o1	–	102	–
CCOc1nc2cc(N)ccc2c(=O)o1	0.2	5.75	–
CC(=O)N(C)c1nc2ccccc2c(=O)o1	2.57	5.75	–
CCOc1nc2cccc(CC)c2c(=O)o1	1.17	0.0427	–
COc1cccc2nc(C(F)(F)F)oc(=O)c12	3.54	417	–
O=c1oc(C(F)(F)C(F)(F)F)nc2ccccc12	–	110	–
CCOC(=O)CNc1nc2ccccc2c(=O)o1	1.4	64600	–
CCNc1ccc2c(=O)oc(NC(C)C)nc2c1	–	692	2.4
CC(C)Sc1nc2ccccc2c(=O)o1	–	7.76	–
CCN(CC)c1ccc2c(=O)oc(NC(C)C)nc2c1	-0.99	5500	–
Cc1cccc2c(=O)oc(NC(C)C)nc12	0.69	589	–
CCOc1nc2cc(OC)cc(C)c2c(=O)o1	–	0.398	–
CCN(CC)c1nc2ccccc2c(=O)o1	–	372	–
COc1nc2cccc(C)c2c(=O)o1	–	10	–
O=c1oc(N2CCCC2)nc2ccccc12	0.97	1910	–
CCc1cccc2nc(C)oc(=O)c12	0.73	120	–

Structure (SMILES)	Log kOH- [1]	Ki (Neutrophil elastase) [nM]	logD [2]
Cc1cccc2ncoc(=O)c12	1.38	219	–
COc1cc2nc(OCc3ccccc3)oc(=O)c2cc1OC	0.97	933	–
Cc1cccc2nc(N)oc(=O)c12	-0.05	–	–
COc1cc2nc(C)oc(=O)c2cc1OC	0.53	832000	–
CC(C)(C)c1nc2ccccc2c(=O)o1	1.38	8910	–
CCc1cccc2nc(N[C@@H](CC(C)C)C(=O)OC)oc(=O)c12	0.48	12	–
CCCCN(CCCC)c1nc2cccc(C)c2c(=O)o1	–	363	–
CNc1nc2c(C)cccc2c(=O)o1	–	97700	–
Cc1cccc2nc(NCC(C)(C)C)oc(=O)c12	–	240	–
O=c1oc(SCc2ccccc2)nc2cc3ccccc3cc12	–	257	–
CSc1nc2ccccc2c(=O)o1	2.16	20.9	–
CCOc1nc2cccc(C)c2c(=O)o1	1.31	0.115	–
Cc1cccc2c(=O)oc(NCc3ccccc3)nc12	0.92	2000	–
CCCCN(C(C)=O)c1nc2ccccc2c(=O)o1	2.48	10	–
CCOc1nc2cccc(CBr)c2c(=O)o1	1.93	0.0676	–
Cc1ccc2nc(C(F)(F)F)oc(=O)c2c1	3.23	513	–
CC(C)COc1nc2ccccc2c(=O)o1	1.83	11.5	–
Cc1cccc2nc(Nc3ccccc3)oc(=O)c12	–	110	–
COc1cccc2nc(C)oc(=O)c12	0.83	14500	–
Cc1cccc2nc(NCCC(C)C)oc(=O)c12	–	1550	–
CCSc1nc2ccc(N(C)C)cc2c(=O)o1	1.76	339	–
CC(C)COC(=O)N(C)c1nc2ccccc2c(=O)o1	2.21	2.69	–
O=c1oc(-c2cccc([N+](=O)[O-])c2)nc2ccccc12	1.82	4370	–

Structure (SMILES)	Log kOH- [1]	Ki (Neutrophil elastase) [nM]	logD [2]
CCSc1nc2ccc(C)cc2c(=O)o1	1.95	170	–
CCOC(=O)C(Cc1ccccc1)Nc1nc2ccccc2c(=O)o1 (stereo not drawn)	–	1200	–
CCCCN(CCCC)c1nc2cccc(CC)c2c(=O)o1	–	178	–
CCc1cc(N(C)C)cc2nc(NC(C)C)oc(=O)c12	-1.88	110	–
O=c1oc(CBr)nc2ccccc12	2.06	955	–
COC(=O)[C@@H](NC(=O)[C@H](C)Nc1nc2ccccc2c(=O)o1)C(C)C	–	182	–
Cc1cccc2nc(CBr)oc(=O)c12	1.58	151	–
CC(C)[C@H](NC(=O)C1CCCN1c1nc2ccccc2c(=O)o1)C(N)=O (stereo partly drawn)	–	468	–
C[C@H](N)C(=O)c1nc2ccccc2c(=O)o1	1.76	759	–
Nc1cccc(CNc2nc3ccccc3c(=O)o2)c1	1.18	1580	–
CCOC(=O)CSc1nc2ccccc2c(=O)o1	2.93	72.4	–
O=c1oc(N2CCCCC2)nc2ccccc12	–	646	3
CCc1cccc2nc(N)oc(=O)c12	-0.08	–	–
CCCCNc1nc2c(C)cccc2c(=O)o1	0.86	407	–
CCCCNc1nc2cccc(C)c2c(=O)o1	0.41	–	–
Cc1ccc(C)c2c(=O)oc(NC(C)C)nc12	0.2	6.61	–
CCc1cccc2nc(NC(C)C)oc(=O)c12	0.31	–	–
CCCOc1cc(CC)c2c(=O)oc(NC(C)C)nc2c1	–	21.4	–
O=c1oc(Cc2ccccc2)nc2ccccc12	–	3630	–
O=c1oc(C(F)(F)C(F)(F)C(F)(F)F)nc2ccccc12	3.27	91.2	–
C[C@H](NC(=O)[C@@H]1CCCN1c1nc2ccccc2c(=O)o1)C(N)=O	–	234	–
COc1cc2nc(SCc3c[nH]c4ccccc34)oc(=O)c2cc1OC	–	12900	–
